ChEMBL document CHEMBL1124186, “Synthesis and evaluation of tylosin-related macrolides modified at the aldehyde function: a new series of orally effective antibiotics” (1988)
In brackets after ≈: the same amount, converted by molar mass.

Tests used:
Bacteroides fragilis [1] = assay: In vitro antimicrobial activity against anaerobic bacteria bacteroides fragilis 111; assay type: functional
Bacteroides fragilis [2] = assay: In vitro antimicrobial activity against anaerobic bacteria bacteroides fragilis 1877; assay type: functional
Bacteroides fragilis [3] = assay: In vitro antimicrobial activity against anaerobic bacteria bacteroides fragilis 1936B,; assay type: functional
Eikenella corrodens = assay: In vitro antimicrobial activity against anaerobic bacteria bacteroides corrodens 1874; assay type: functional
Phocaeicola vulgatus = assay: In vitro antimicrobial activity against anaerobic bacteria bacteroides vulgatus 1211; assay type: functional
[4] = test system: Prevotella melaninogenica; assay: In vitro antimicrobial activity against anaerobic bacteria bacteroides melaninogenicus 1856,; assay type: functional
[5] = test system: Bacteroides thetaiotaomicron; assay: In vitro antimicrobial activity against anaerobic bacteria bacteroides thetaiotaomicron 1438; assay type: functional
Clostridioides difficile = assay: In vitro antimicrobial activity against anaerobic bacteria Clostridium difficile 2994; assay type: functional
Clostridium perfringens = assay: In vitro antimicrobial activity against anaerobic bacteria clostridium perfringens 81,; assay type: functional
Clostridium septicum = assay: In vitro antimicrobial activity against anaerobic bacteria clostridium septicum 1128; assay type: functional
Chlamydia trachomatis = assay: In vitro antimicrobial activity against chlamydia trachomatis.; assay type: functional
Fusobacterium = assay: In vitro antimicrobial activity against anaerobic bacteria fusobacterium symbiosum 1470; assay type: functional
Haemophilus influenzae [6] = assay: In vitro antimicrobial activity against aerobic bacteria Haemophilus influenzae 76; assay type: functional
Haemophilus influenzae [7] = assay: In vitro antimicrobial activity against aerobic bacteria Haemophilus influenzae MX366,; assay type: functional
Haemophilus influenzae [8] = assay: In vitro antimicrobial activity against Haemophilus influenzae.; assay type: functional
[9] = test system: Haemophilus parainfluenzae; assay: In vitro antimicrobial activity against aerobic bacteria Haemophilus parainfluenzae 9796; assay type: functional
Mus musculus [10] = assay: Peripheral plasma levels in mice after oral administration of 50 mg/kg dose for 2 hr; assay type: functional, organism-based; design: dose 50 mg/kg
In short: (§1)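 Mice were given the compound orally and sampled for peripheral plasma at each time point. Plasma was assayed microbiologically against Micrococcus luteus seeded in Antibiotic Medium 1. Inhibition zone sizes were read, and concentrations were calculated from each compound's own standard curve. Each value is the mean of five mice per time point.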

Mus musculus [11] = assay: Peripheral plasma levels in mice after oral administration of 50 mg/kg dose for 4 hr; assay type: functional, organism-based; design: dose 50 mg/kg; in short: as §1
Mus musculus [12] = assay: Peripheral plasma levels in mice after oral administration of 100 mg/kg dose for 4 hr; assay type: functional, organism-based; design: dose 100 mg/kg; in short: as §1
Mus musculus [13] = assay: Peripheral plasma levels in mice after oral administration of 50 mg/kg dose for 0.25 hr; assay type: functional, organism-based; design: dose 50 mg/kg; in short: as §1
Mus musculus [14] = assay: Peripheral plasma levels in mice after oral administration of 100 mg/kg dose for 0.25 hr; assay type: functional, organism-based; design: dose 100 mg/kg; in short: as §1
Mus musculus [15] = assay: Peripheral plasma levels in mice after oral administration of 100 mg/kg dose for 0.5 hr; assay type: functional, organism-based; design: dose 100 mg/kg; in short: as §1
Mus musculus [16] = assay: Peripheral plasma levels in mice after oral administration of 100 mg/kg dose for 1 hr; assay type: functional, organism-based; design: dose 100 mg/kg; in short: as §1
Mus musculus [17] = assay: Peripheral plasma levels in mice after oral administration of 100 mg/kg dose for 2 hr; assay type: functional, organism-based; design: dose 100 mg/kg; in short: as §1
Mus musculus [18] = assay: Peripheral plasma levels in mice after oral administration of 50 mg/kg dose for 1 hr; assay type: functional, organism-based; design: dose 50 mg/kg; in short: as §1
[19] = In vitro antimicrobial activity against anaerobic bacteria peptostreptococcus intermedius 1264; assay type: functional
[20] = test system: Peptoniphilus asaccharolyticus; assay: In vitro antimicrobial activity against anaerobic bacteria peptococcus asaccharolyticus 1302; assay type: functional
Anaerococcus prevotii = assay: In vitro antimicrobial activity against anaerobic bacteria peptococcus prevoti 1281; assay type: functional
Cutibacterium acnes = assay: In vitro antimicrobial activity against anaerobic bacteria propionibacterium acnes 79; assay type: functional
Rattus norvegicus [21] = assay: Peripheral plasma levels in rats after oral administration of 100 mg/kg dose for 0.25 hr; assay type: functional, organism-based; design: dose 100 mg/kg
In short: (§2)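 Rats received 100 mg/kg orally and were sampled for peripheral plasma. Concentrations were measured by Micrococcus luteus agar-diffusion microbiological assay in Antibiotic Medium 1, with zone sizes converted using the standard curve for the appropriate compound. Each value is the average of three rats per time point.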

Rattus norvegicus [22] = assay: Peripheral plasma levels in rats after oral administration of 100 mg/kg dose for 0.5 hr; assay type: functional, organism-based; design: dose 100 mg/kg; in short: as §2
Rattus norvegicus [23] = assay: Peripheral plasma levels in rats after oral administration of 100 mg/kg dose for 1 hr; assay type: functional, organism-based; design: dose 100 mg/kg; in short: as §2
Rattus norvegicus [24] = assay: Peripheral plasma levels in rats after oral administration of 100 mg/kg dose for 2 hr; assay type: functional, organism-based; design: dose 100 mg/kg; in short: as §2
Rattus norvegicus [25] = assay: Peripheral plasma levels in rats after oral administration of 100 mg/kg dose for 4 hr; assay type: functional, organism-based; design: dose 100 mg/kg; in short: as §2

For `CC[C@H]1OC(=O)C[C@@H](O)[C@H](C)[C@@H](O[C@@H]2O[C@H](C)[C@@H](O)[C@H](N(C)C)[C@H]2O)[C@@H](CCOc2ccccc2)C[C@@H](C)C(=O)/C=C/C(C)=C/[C@@H]1CO[C@@H]1O[C@H](C)[C@@H](O)[C@@H](OC)[C@H]1OC`, the MIC (Bacteroides fragilis [1]) was 1 µg/mL (≈ 1.18 µM), the MIC (Bacteroides fragilis [2]) was 1 µg/mL (≈ 1.18 µM) and the MIC (Bacteroides fragilis [3]) was 1 µg/mL (≈ 1.18 µM). The MIC (Eikenella corrodens) was 1 µg/mL (≈ 1.18 µM), the MIC (Phocaeicola vulgatus) was 1 µg/mL (≈ 1.18 µM) and the MIC [4] was 1 µg/mL (≈ 1.18 µM). For the same molecule, the MIC [5] was 2 µg/mL (≈ 2.35 µM), the MIC (Clostridioides difficile) was < 0.5 µg/mL and the MIC (Clostridium perfringens) was < 0.5 µg/mL. The MIC (Clostridium septicum) was < 0.5 µg/mL, the MIC (Chlamydia trachomatis) was 0.25 µg/mL (≈ 0.294 µM) and the MIC (Fusobacterium) was 1 µg/mL (≈ 1.18 µM). It also gave an MIC (Haemophilus influenzae [6]) of 16 µg/mL (≈ 18.8 µM), an MIC (Haemophilus influenzae [7]) of 16 µg/mL (≈ 18.8 µM) and an MIC (Haemophilus influenzae [8]) of 32 µg/mL (≈ 37.6 µM). For the same molecule, the MIC [9] was 32 µg/mL (≈ 37.6 µM), the Concentration (Mus musculus [10]) was 1.2 µg/mL and the Concentration (Mus musculus [11]) was 0.2 µg/mL. For the same molecule, the Concentration (Mus musculus [12]) was 1.2 µg/mL, the Concentration (Mus musculus [13]) was 3.2 µg/mL and the Concentration (Mus musculus [14]) was 8.9 µg/mL. For the same molecule, the Concentration (Mus musculus [15]) was 11.5 µg/mL, the Concentration (Mus musculus [16]) was 13.1 µg/mL and the Concentration (Mus musculus [17]) was 6.5 µg/mL. For the same molecule, the Concentration (Mus musculus [18]) was 2.4 µg/mL, the MIC [19] was 2 µg/mL (≈ 2.35 µM) and the MIC [20] was 1 µg/mL (≈ 1.18 µM). It also gave an MIC (Anaerococcus prevotii) of 1 µg/mL (≈ 1.18 µM), an MIC (Cutibacterium acnes) of 8 µg/mL (≈ 9.41 µM) and a Concentration (Rattus norvegicus [21]) of 2.6 µg/mL. It also gave a Concentration (Rattus norvegicus [22]) of 3.9 µg/mL, a Concentration (Rattus norvegicus [23]) of 3.4 µg/mL and a Concentration (Rattus norvegicus [24]) of 4.8 µg/mL. It also gave a Concentration (Rattus norvegicus [25]) of 5.6 µg/mL.
